Measured values published in ChEMBL document CHEMBL6177937, “Design, synthesis, and biological evaluation of novel thiazole derivatives as PI3K/mTOR dual inhibitors” (RSC Med Chem, 2024).

Legend:
[1] = system: Panel NCI-60 (60 carcinoma cell lines); experiment: Antiproliferative activity against human NCI-60 cells assessed as growth inhibition at 10 uM measured after 48 hrs by SRB assay relative to control; assay type: functional; conditions: read-out: GI
In short: (§1)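 NCI screen: cells seeded at […] per well and preincubated 24 h (37°C, 5% CO2). Compound stocks in DMSO, tested at a single 10 μM. Exposure 48 h. Adherent cells fixed with cold TCA (10% final), suspension cells with 16% TCA. SRB stain read at 515 nm. Percent growth inhibition reported against time-zero and untreated controls.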

ACHN = experiment: Growth inhibition of human ACHN cells at 10 uM measured after 48 hrs by SRB assay relative to control; assay type: functional; conditions: read-out: GI; in short: as §1
MCF7 = experiment: Growth inhibition of human MCF7 cells at 10 uM measured after 48 hrs by SRB assay relative to control; assay type: functional; conditions: read-out: GI; in short: as §1
NCI-H322M = experiment: Growth inhibition of human NCI-H322M cells at 10 uM measured after 48 hrs by SRB assay relative to control; assay type: functional; conditions: read-out: GI; in short: as §1
RPMI-8226 = experiment: Growth inhibition of human RPMI-8226 cells at 10 uM measured after 48 hrs by SRB assay relative to control; assay type: functional; conditions: RPMI-8226, read-out: GI
In short: (§2)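 Single-dose NCI screen at 10 μM: 48 h exposure at 37°C, 5% CO2; adherent cells fixed in cold TCA (final 10%), suspension cells in TCA (final 16%); SRB stain solubilized in 10 mM Trizma base, absorbance 515 nm; percent growth inhibition calculated relative to untreated control and time-zero plates.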

OVCAR-3 = experiment: Growth inhibition of human OVCAR-3 cells at 10 uM measured after 48 hrs by SRB assay relative to control; assay type: functional; conditions: OVCAR-3, read-out: GI; in short: as §1
KM12 = experiment: Growth inhibition of human KM12 cells at 10 uM measured after 48 hrs by SRB assay relative to control; assay type: functional; conditions: KM12, read-out: GI; in short: as §1
RXF 393 = experiment: Growth inhibition of human RXF 393 cells at 10 uM measured after 48 hrs by SRB assay relative to control; assay type: functional; conditions: read-out: GI; in short: as §2
UO-31 = experiment: Growth inhibition of human UO-31 cells at 10 uM measured after 48 hrs by SRB assay relative to control; assay type: functional; conditions: read-out: GI; in short: as §2
HCT-116 = experiment: Growth inhibition of human HCT-116 cells at 10 uM measured after 48 hrs by SRB assay relative to control; assay type: functional; conditions: read-out: GI; in short: as §1
A549 = experiment: Growth inhibition of human A549 cells at 10 uM measured after 48 hrs by SRB assay relative to control; assay type: functional; conditions: A549, read-out: GI; in short: as §1
SW-620 = experiment: Growth inhibition of human SW620 cells at 10 uM measured after 48 hrs by SRB assay relative to control; assay type: functional; conditions: read-out: GI; in short: as §2
NCI-H460 = experiment: Growth inhibition of human NCI-H460 cells at 10 uM measured after 48 hrs by SRB assay relative to control; assay type: functional; conditions: NCI-H460, read-out: GI; in short: as §1
HT-29 = experiment: Growth inhibition of human HT-29 cells at 10 uM measured after 48 hrs by SRB assay relative to control; assay type: functional; conditions: HT-29, read-out: GI; in short: as §1
HL-60 = experiment: Cytotoxicity against human HL-60 cells assessed as reduction in cell viability measured after 24 hrs by MTT assay; assay type: functional, cell-based; conditions: HL-60, 24 h
In short: (§3)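 MTT viability with 24 h incubation in 96-well plates. Five semi-log concentrations from 0.01 to 100 μM. Formazan absorbance read at 570 nm, with 690 nm background subtracted. Run in triplicate. IC50 obtained by sigmoidal dose-response fitting. Cells are leukemia HL-60(TB) and normal lymphocytes (PCS-800-017).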

[2] = Cytotoxicity against human PCS-800-017 cells assessed as reduction in cell viability measured after 24 hrs by MTT assay; assay type: toxicity, cell-based; in short: as §3

COc1cc(/C=N/Nc2nc(-c3ccccc3)cs2)ccc1OCc1ccccc1
inhibition of growth at 10 µM [1]: 19.1%

C(=N\Nc1nc(-c2ccccc2)cs1)/c1ccc(OCc2ccccc2)cc1
inhibition of growth at 10 µM (ACHN): 79.8% | inhibition of growth at 10 µM [1]: 13.1%

O=[N+]([O-])c1cc(/C=N/Nc2nc(-c3ccccc3)cs2)ccc1Cl
inhibition of growth at 10 µM (MCF7): 89.9% | inhibition of growth at 10 µM (NCI-H322M): 83.1% | inhibition of growth at 10 µM (RPMI-8226): 85.1% | inhibition of growth at 10 µM (OVCAR-3): 96.2% | inhibition of growth at 10 µM [1]: 21.5% | inhibition of growth at 10 µM (KM12): 86.6%

Cc1c(/C=N/Nc2nc(-c3cccc([N+](=O)[O-])c3)cs2)c(=O)n(-c2ccccc2)n1C
inhibition of growth at 10 µM [1]: 16.2%

O=[N+]([O-])c1cccc(-c2csc(N/N=C/c3ccc(OCc4ccccc4)cc3)n2)c1
inhibition of growth at 10 µM [1]: 18.5%

O=[N+]([O-])c1cccc(-c2csc(N/N=C/c3ccc(Cl)c([N+](=O)[O-])c3)n2)c1
inhibition of growth at 10 µM [1]: 36%

COc1cc(/C=N/Nc2nc(-c3ccc(Cl)cc3)cs2)ccc1OCc1ccccc1
inhibition of growth at 10 µM (MCF7): 45% | inhibition of growth at 10 µM [1]: 16.5%

COc1cc(/C=N/Nc2nc(-c3cccc([N+](=O)[O-])c3)cs2)ccc1OCc1ccccc1
inhibition of growth at 10 µM [1]: 28.8%

CCOc1cc(/C=N/Nc2nc(-c3cccc([N+](=O)[O-])c3)cs2)ccc1OCc1ccccc1
inhibition of growth at 10 µM (RXF 393): 79.2% | inhibition of growth at 10 µM [1]: 23.9%

CCOc1cc(/C=N/Nc2nc(-c3ccccc3)cs2)ccc1O
inhibition of growth at 10 µM [1]: 36.9%

CCOc1cc(/C=N/Nc2nc(-c3ccccc3)cs2)ccc1OCc1ccccc1
inhibition of growth at 10 µM (UO-31): 48.1% | inhibition of growth at 10 µM [1]: 14.5%

CCOc1cc(/C=N/Nc2nc(-c3ccc(Cl)cc3)cs2)ccc1OCc1ccccc1
inhibition of growth at 10 µM (HCT-116): 87.5% | inhibition of growth at 10 µM (A549): 87.4% | inhibition of growth at 10 µM (SW-620): 76.2% | inhibition of growth at 10 µM (NCI-H460): 88.8% | inhibition of growth at 10 µM [1]: 37.1%

CCOc1cc(/C=N/Nc2nc(-c3ccc(Br)cc3)cs2)ccc1OCc1ccccc1
inhibition of growth at 10 µM (HT-29): 73.9% | inhibition of growth at 10 µM (HCT-116): 70.9% | inhibition of growth at 10 µM (A549): 76.4% | inhibition of growth at 10 µM (SW-620): 76.1% | inhibition of growth at 10 µM (NCI-H460): 78.6% | inhibition of growth at 10 µM [1]: 31.8%

COc1cccc2c1C(=O)c1c(O)c3c(c(O)c1C2=O)C[C@@](O)(C(=O)CO)C[C@@H]3O[C@H]1C[C@H](N)[C@H](O)[C@H](C)O1 [DOXORUBICIN]
IC50 (HL-60): 0.45 µM | IC50 at 24 h [2]: 12.5 µM

Cc1c(/C=N/Nc2nc(-c3ccc(Br)cc3)cs2)c(=O)n(-c2ccccc2)n1C
inhibition of growth at 10 µM [1]: 9.82%

O=[N+]([O-])c1cccc(-c2csc(N/N=C/c3ccc4c(c3)OCO4)n2)c1
inhibition of growth at 10 µM [1]: 18.2%
